In ChEMBL document CHEMBL4138310 (J Med Chem, 2018):

Columns and labels:
[1] = target: Protease (Human immunodeficiency virus 1) (UniProt Q9YQ12); assay: Inhibition of recombinant HIV1 protease at 1 nM using H-Lys-Ala-Arg-Val-Tyr-Phe(p-NO2)-Glu-Ala-Nle-NH2 as substrate preincubated for 5 mins followed by substrate addition measured after 3 hrs by fluorescence-based assay
Procedure, shortened: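 Recombinant HIV-1 protease (40 ng/mL stock in pH 5.0 acetate/EDTA/NaCl/2-mercaptoethanol/NP-40/glycerol) mixed with inhibitor (10 nM solution in DMSO) in 200 mM MES-NaOH pH 5.5 with 2 mM DTT, 2 mM EDTA and 1 M NaCl. Preincubated 5 min at 37 °C, then 1.0 mM substrate solution added and incubated 3 h at 37 °C. Stopped with 1 N HCl. The Lys-Ala-Arg-Val-Tyr-OH product was quantified by RP-HPLC with fluorescence (Ex 275, Em 305 nm). Single determination.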

[2] = tested on: Human immunodeficiency virus 1; assay: Antiviral activity against wild-type HIV1 3B infected in human MT4 cells assessed as inhibition of virus-induced cytopathic effect after 5 days in absence of human serum by MTT assay; format: functional, organism-based; settings: Human immunodeficiency virus 1, 3B, MT4, 120 h
[3] = tested on: Human immunodeficiency virus 1; assay: Antiviral activity against wild-type HIV1 3B infected in human MT4 cells assessed as inhibition of virus-induced cytopathic effect after 5 days in presence of 50 % of human serum by MTT assay; format: functional, organism-based; settings: Human immunodeficiency virus 1, 3B, MT4, 120 h
[4] = tested on: Human immunodeficiency virus 1; assay: Ratio of EC50 for wild-type HIV1 3B infected in human MT4 in presence of 50% of huma serum to EC50 for wild-type HIV-1 3B infected in human MT4 in absence of human serum; format: functional
[5] = tested on: Human immunodeficiency virus 1; assay: Antiviral activity against wild-type HIV1 pNL4-3 infected in human MT4 cells assessed as inhibition of virus-induced cytopathic effect after 5 days in absence of human serum by MTT assay; format: functional, organism-based; settings: Human immunodeficiency virus 1, pNL4-3, MT4, 120 h
Procedure, shortened: (§1)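 MT-4 cells inoculated with HIV-1 pNL4-3, then given an equal volume of compound at several concentrations in 1% DMSO solution with 10% FBS. Incubated 5 days at 37 °C in CO2, in triplicate. MTT read by optical density, percent reduction of cytopathic effect calculated, and EC50 fitted to the median-effect equation. Values averaged over n = 3; the 50% human serum condition was run alongside.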

[6] = tested on: Human immunodeficiency virus 1; assay: Antiviral activity against wild-type HIV1 pNL4-3 infected in human MT4 cells assessed as inhibition of virus-induced cytopathic effect after 5 days in presence of 50 % of human serum by MTT assay; format: functional, organism-based; settings: Human immunodeficiency virus 1, pNL4-3, MT4, 120 h; procedure, shortened: as §1
[7] = tested on: Human immunodeficiency virus 1; assay: Ratio of EC50 for wild-type HIV1 pNL4-3 infected in human MT4 in presence of 50% of human serum to EC50 for wild-type HIV-1 pNL4-3 infected in human MT4 in absence of human serum; format: functional
Procedure, shortened: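 Serum binding effect calculated as the pNL4-3 EC50 in 50% human serum divided by the EC50 in 0% serum, using MT-4 cytopathic-effect MTT assays run for 5 days at 37 °C.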

[8] = tested on: Human immunodeficiency virus 1; assay: Antiviral activity against wild-type HIV1 3B infected in human MT4 cells assessed as inhibition of virus-induced cytopathic effect after 5 days by MTT assay; format: functional, organism-based; settings: Human immunodeficiency virus 1, 3B, MT4, 120 h
[9] = Ratio of EC50 for inhibition of HIV1 A17 protease L10F/V32I/M46I/I47V/Q58E/I84V mutant infected in human MT4 cells to EC50 for wild-type HIV-1 3B infected in human MT4 cells; format: functional, Human immunodeficiency virus 1
[10] = Ratio of EC50 for inhibition of protease L10F/V32I/M46I/I47V/Q58E/I84V mutant in HIV1 A17 infected in human MT4 cells to EC50 for wild-type HIV-1 pNL4-3 infected in human MT4 cells; format: functional, Human immunodeficiency virus 1
Procedure, shortened: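 Ratio of EC50 values from MT-4 cytopathic-effect MTT assays (5 days, 37 °C, triplicate, median-effect fit). Numerator is LPV-resistant strain A1711, denominator is wild-type HIV-1 pNL4-3.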

[11] = Cytotoxicity against human MT4 cells after 5 days by MTT assay; format: cell-based; settings: read-out: TD50
Procedure, shortened: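 Uninfected MT-4 cells given compound at several concentrations in 1% DMSO solution with 10% FBS. Incubated 5 days at 37 °C in CO2, in triplicate. Viability read by MTT optical density, with TD50 taken as the cytotoxic measure.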

[12] = tested on: Human immunodeficiency virus 1; assay: Antiviral activity against wild-type HIV1 pNL4-3 infected in CMVdeltaR8.91 transfected 293T cells after 48 hrs by lentiviral vector-based luciferase reporter gene assay; format: functional, organism-based; settings: Human immunodeficiency virus 1, pNL4-3, HEK-293T
Procedure, shortened: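 pNL4-3-based luciferase reporter lentiviral vector made by transfecting 293T cells with pCMV-ΔR8.91 (wild-type or V32I/L33F/I54M/V82I or V32I/L33F/I54M/I84V protease) plus luciferase transfer and envelope plasmids, with or without inhibitor. After 48 h, fresh 293T cells infected with vector. IC50 for suppression of luciferase transduction taken from dose-response curve.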

[13] = tested on: Human immunodeficiency virus 1; assay: Ratio of EC50 for wild-type HIV1 3B infected in human MT4 in presence of 50% of huma serum to EC50 for wild-type HIV-1 pNL4-3 infected in human MT4 in absence of human serum; format: functional
Procedure, shortened: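 Serum binding effect: EC50 measured with 50% human serum divided by EC50 measured without serum. Each EC50 came from protection of MT-4 cells from HIV-induced cytopathic effect. Infected cells were exposed to several compound concentrations in 1% DMSO with 10% FBS for 5 days at 37 °C in triplicate, read by MTT optical density, and fitted to a median-effect equation.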

Row | inhibition [1] [%] | Structure (SMILES) | EC50 [5] [nM] | EC50 [6] [nM] | Ratio EC50 [7] | other results
1 | 14 | CSC[C@H](NC(=O)COc1cccc2cnccc12)C(=O)N[C@@H](Cc1ccccc1)[C@H](O)C(=O)N1CSC[C@H]1C(=O)NC(C)(C)C | – | – | – | EC50 [2]: 176 nM; EC50 [3]: 2880 nM; Ratio EC50 [4]: 16
2 | 69 | Cc1ccccc1CNC(=O)[C@H]1N(C(=O)[C@@H](O)[C@H](Cc2ccccc2)NC(=O)[C@@H](NC(=O)c2ccc3ccccc3n2)[C@@H]2CCOC2)CSC1(C)C | 26 | 602 | 23 | –
3 | 94 | CN(C)c1cccc(OCC(=O)N[C@H](C(=O)N[C@@H](Cc2ccccc2)[C@H](O)C(=O)N2CSC(C)(C)[C@H]2C(=O)NC/C=C\CO)[C@H]2CCOC2)c1 | 567 | 2050 | 3.6 | –
4 | 97 | Cc1ccccc1CNC(=O)[C@H]1N(C(=O)[C@@H](O)[C@H](Cc2ccccc2)NC(=O)[C@@H](NC(=O)COc2cccc3cnccc23)[C@H]2CCOC2)CSC1(C)C | 21 | 4350 | 207 | –
5 | 93 | CN(C)c1cccc(OCC(=O)N[C@H](C(=O)N[C@@H](Cc2ccccc2)[C@H](O)C(=O)N2CSC(C)(C)[C@H]2C(=O)NC2CCCC2)[C@H]2CCOC2)c1 | 10 | 103 | 10 | –
6 | 97 | CN(C)c1cccc(OCC(=O)N[C@H](C(=O)N[C@@H](Cc2ccccc2)[C@H](O)C(=O)N2CSC(C)(C)[C@H]2C(=O)N[C@H]2CCc3ccccc32)[C@H]2CCOC2)c1 | 5 | 30 | 6 | –
7 | – | CC(C)CN(C[C@@H](O)[C@H](Cc1ccccc1)NC(=O)O[C@H]1CO[C@H]2OCC[C@H]21)S(=O)(=O)c1ccc(N)cc1 | – | – | – | EC50 [12]: 0.82 nM
8 | 86 | Cc1ccccc1CNC(=O)[C@H]1N(C(=O)[C@@H](O)[C@H](Cc2ccccc2)NC(=O)[C@@H](NC(=O)c2cnc3ccccc3n2)[C@@H]2CCOC2)CSC1(C)C | 12 | 131 | 11 | –
9 | 98 | Cc1cccc(C)c1CNC(=O)[C@H]1N(C(=O)[C@@H](O)[C@H](Cc2ccccc2)NC(=O)[C@@H](NC(=O)c2cc(=O)c3ccccc3o2)[C@H]2CCOC2)CSC1(C)C | 5 | 115 | 23 | –
10 | 96 | Cc1ccccc1CNC(=O)[C@H]1N(C(=O)[C@@H](O)[C@H](Cc2ccccc2)NC(=O)[C@@H](NC(=O)c2ccc3ccccc3n2)[C@H]2CCOC2)CSC1(C)C | < 3 | 411 | >137 | –
11 | – | Cc1cccc(C)c1OCC(=O)N[C@@H](Cc1ccccc1)[C@@H](O)C[C@H](Cc1ccccc1)NC(=O)[C@H](C(C)C)N1CCCNC1=O [LOPINAVIR] | – | – | – | CC50 at 120 h [11]: > 10000 nM
12 | 95 | C=CCNC(=O)[C@H]1N(C(=O)[C@@H](O)[C@H](Cc2ccccc2)NC(=O)[C@@H](NC(=O)COc2cccc(N(C)C)c2)[C@H]2CCOC2)CSC1(C)C | 8 | 190 | 24 | –
13 | 95 | CN(C)c1cccc(OCC(=O)N[C@H](C(=O)N[C@@H](Cc2ccccc2)[C@H](O)C(=O)N2CSC(C)(C)[C@H]2C(=O)N[C@H]2c3ccccc3C[C@H]2O)[C@H]2CCOC2)c1 | 4 | 79 | 20 | –
14 | 98 | Cc1cccc(C)c1CNC(=O)[C@H]1N(C(=O)[C@@H](O)[C@H](Cc2ccccc2)NC(=O)[C@@H](NC(=O)COc2cccc3cnccc23)[C@H]2CCOC2)CSC1(C)C | 60 | 143 | 2.4 | –
15 | 97 | C=C(C)CNC(=O)[C@H]1N(C(=O)[C@@H](O)[C@H](Cc2ccccc2)NC(=O)[C@@H](NC(=O)COc2cccc(N(C)C)c2)[C@H]2CCOC2)CSC1(C)C | 7 | 49 | 7 | –

Row | Structure (SMILES) | inhibition [1] [%] | EC50 [5] [nM] | EC50 [6] [nM] | Ratio EC50 [7] | other results
16 | COc1cccc2cc(C(=O)N[C@H](C(=O)N[C@@H](Cc3ccccc3)[C@H](O)C(=O)N3CSC(C)(C)[C@H]3C(=O)NCc3c(C)cccc3C)C(C)C)oc12 | 95 | – | – | – | EC50 [8]: < 3 nM; Ratio EC50 [9]: >103
17 | Cc1cccc(C)c1CNC(=O)[C@H]1N(C(=O)[C@@H](O)[C@H](Cc2ccccc2)NC(=O)[C@@H](NC(=O)COc2cccc(Nc3ccccc3)c2)[C@H]2CCOC2)CSC1(C)C | 93 | 5 | 103 | 21 | Ratio EC50 [10]: 45; CC50 at 120 h [11]: 39000 nM
18 | Cc1cccc(C)c1CNC(=O)[C@H]1N(C(=O)[C@@H](O)[C@H](Cc2ccccc2)NC(=O)[C@@H](NC(=O)COc2cccc(N(C)C)c2)[C@H]2CCOC2)CSC1(C)C | 97 | < 3 | 15 | >5 | Ratio EC50 [10]: >55; CC50 at 120 h [11]: 60000 nM
19 | COc1cccc2cc(C(=O)N[C@@H](CC(N)=O)C(=O)N[C@@H](Cc3ccccc3)[C@H](O)C(=O)N3CSC(C)(C)[C@H]3C(=O)NCc3c(C)cccc3C)oc12 | 96 | 60 | – | – | Ratio EC50 [10]: 1.4
20 | Cc1cccc(C)c1CNC(=O)[C@H]1N(C(=O)[C@@H](O)[C@H](Cc2ccccc2)NC(=O)[C@H](CC(N)=O)NC(=O)c2cc3ccccc3o2)CSC1(C)C | 97 | – | – | – | EC50 [8]: 38 nM; Ratio EC50 [9]: 1.6
21 | Cc1cccc(C)c1CNC(=O)[C@H]1N(C(=O)[C@@H](O)[C@H](Cc2ccccc2)NC(=O)[C@@H](NC(=O)c2cc3ccccc3o2)C(C)C)CSC1(C)C | 93 | – | – | – | EC50 [8]: 18 nM; Ratio EC50 [9]: 61
22 | Cc1ccccc1CNC(=O)[C@H]1N(C(=O)[C@@H](O)[C@H](Cc2ccccc2)NC(=O)c2cccc(O)c2C)CSC1(C)C | 48 | 60 | – | – | EC50 [3]: 114 nM; Ratio EC50 [13]: 2; Ratio EC50 [10]: 46; CC50 at 120 h [11]: 23000 nM
23 | Cc1cccc(C)c1CNC(=O)[C@H]1N(C(=O)[C@@H](O)[C@H](Cc2ccccc2)NC(=O)[C@@H](NC(=O)c2cc3ccccc3o2)[C@H]2CCOC2)CSC1(C)C | 97 | 12 | 90 | 7.5 | Ratio EC50 [10]: 57; CC50 at 120 h [11]: 38000 nM
24 | Cc1ccccc1CNC(=O)[C@H]1N(C(=O)[C@@H](O)[C@H](Cc2ccccc2)NC(=O)[C@@H](NC(=O)c2cnc3ccccc3n2)[C@H]2CCOC2)CSC1(C)C | 97 | 4 | 84 | 21 | Ratio EC50 [10]: 24; CC50 at 120 h [11]: 10000 nM
